According to the RNAGym collection of RNA variant scans (doi:10.1126/science.aae0568):
Fewer inactive variants are shown than the library holds.

B1: tRNA (parent)
chain: GUUCCGUUGGCGUAAUGGUAACGCGUCUCCCUCCUAAGGAGAAGACUGCGGGUUCGAGUCCCGUACGGAACG

Variants of: B1
Experiment: yeast fitness relative to wild type (ratio to wild type); higher = fitter; tRNA-Arg(CCU), competitive growth, 37 C, YPD
Method in brief: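 Variants of the tRNA-Arg(CCU) gene, chemically synthesised with a 3% per-site mutation rate at 69 sites, were placed at the native genomic locus in Saccharomyces cerevisiae. The pooled strains were competed in YPD at 37°C for 24 hours in six parallel replicates. Gene amplicons from the start population and from each end population were read by 100-nucleotide paired-end sequencing. Darwinian fitness relative to wild type came from changes in genotype frequencies; genotypes needed ≥ 100 starting reads, and estimates < 0.5 were set to 0.5.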

| Variant | yeast fitness |
| --- | --- |
| G25A C60G C61A G63A | ≤ 0.5 |
| G25A C29U A69C | 0.807 |
| G25A A40C C46U C55U | 0.672 |
| G25A C60A C61G A65U | ≤ 0.5 |
| C24U U32G A40U A65C | ≤ 0.5 |
| G25A A42U A43C G44A | 0.764 |
| G25A G50A G63C | 0.641 |
| C24U U32G A69C A70U | ≤ 0.5 |
| C24U U32C A69U | 0.818 |
| C24U U53A C66U | 0.55 |
| G25A C30U A43G G52A | 0.701 |
| G25C A45U C60A | ≤ 0.5 |
| C24U C61G | 0.598 |
| C24U C61A | 0.612 |
| C24U C61U | 0.881 |
| G25A A65U | 0.981 |
| G25C C27A C31G | ≤ 0.5 |
| G25A G39C | 0.755 |
| G25A A40C C46U A69C | 0.764 |
| G25C A43C C62A U64G C66G | ≤ 0.5 |
| C24U U59A U64C | ≤ 0.5 |
| G25A C29A A57C A70G | ≤ 0.5 |
| G25A U47C U64C A70C | 1.06 |
| G25A A43G C49U | 0.94 |

| Variant | yeast fitness |
| --- | --- |
| G25A G44C C61G | 0.526 |
| C24U C62G U64G | ≤ 0.5 |
| G25A G52A A70U | 0.666 |
| C24U C61U U64C | 0.697 |
| C24U G25C C46U G50C | ≤ 0.5 |
| C24U G56A G67A | 0.731 |
| C24U U32G G52C G63A G68C | ≤ 0.5 |
| C24U U32G G56A | 0.53 |
| C24U G44C C62U | 0.784 |
| G25A A42G U59C | ≤ 0.5 |
| G25C A40U G48C | ≤ 0.5 |
| G25A A40C C66U A70C | ≤ 0.5 |
| C24U U47C G67C | 0.688 |
| G25A A45G A65G | 0.823 |
| C24U U28G C33G C34U A36G A40G A70C | ≤ 0.5 |
| G25A G41C A57U | 0.649 |
| G25A C60G | 0.718 |
| G25A C60A | 0.66 |
| C24U G39A | 0.875 |
| C24U G39C | 0.735 |
| G25A A43G C49U U64C | 0.924 |
| G25A C46G U53A A65C | ≤ 0.5 |
| G25A G58C A69C | 1.01 |
| G25A G38C | 0.775 |

| Variant | yeast fitness |
| --- | --- |
| C24U U26C A65C | 0.695 |
| G25A G58A | 0.872 |
| G25A G58C | 0.901 |
| G25A C46U C62G | 0.739 |
| G25A A43C A70G | 0.745 |
| G25A A37U C61A | 0.616 |
| G25A A43G | 0.949 |
| G25A A43C | 0.975 |
| G25A A43U | 0.842 |
| G25C A40G A65C | 0.653 |
| G25A G44A | 0.841 |
| G25A C31A A45C G50A A69U | ≤ 0.5 |
| C24U U32G A40U U64G | 0.593 |
| G25A A69C | 1.02 |
| C24U G44C G58C | 0.995 |
| G25A C27G G41C | 0.671 |
| C24U G38C G52C | ≤ 0.5 |
| C24U C66U | 0.794 |
| G25A A36G | 0.962 |
| C24U U32C A43U | 0.768 |
| G25C A40U A42C G52A | ≤ 0.5 |
| C24U U32G | 0.584 |
| C24U U32A | 0.784 |
| C24U U32C | 0.991 |

| Variant | yeast fitness |
| --- | --- |
| G25A A37G | 0.699 |
| G25A A37U | 0.652 |
| G25A A37C | 0.757 |
| G25A A45G | 0.961 |
| G25A A45C | 0.957 |
| G25A C61U A69C | 0.637 |
| G25A A36G A45C | 0.929 |
| G25A C29U A57U C62A A69G | ≤ 0.5 |
| G25A C30A C34A A69C | ≤ 0.5 |
| G25A A37C G38C C60U C62U A69U | ≤ 0.5 |
| C24U U35G C46A | ≤ 0.5 |
| G25A A36U C49U | 0.545 |
| C24U U35C C66U | ≤ 0.5 |
| C24U G67C G68A | 0.587 |
| C24U U47C C62U | 0.803 |
| G25A G39A G52A | ≤ 0.5 |
| C24U C60G C66G | ≤ 0.5 |
| G25A C29U C49U A65C | ≤ 0.5 |
| G25A C55U A69C | 0.639 |
| G25A U26C C29G C61A | ≤ 0.5 |
| G25C A36G | 0.864 |
| G25C A36U | 0.724 |
| G25C A36C | 0.718 |
| C24U G50A | 0.844 |

| Variant | yeast fitness |
| --- | --- |
| G25C A45C C46A | 0.991 |
| G25A A45C U53C C55U G56C | ≤ 0.5 |
| C24U G39A A70C | 0.668 |
| C24U U32C A36U A37G U54A | ≤ 0.5 |
| C24U U26A U28G U54G C61U | ≤ 0.5 |
| G25A C29G A45C C46G | ≤ 0.5 |
| C24U G41A C61G | 0.587 |
| G25C A40U A42C C61A C66U | ≤ 0.5 |
| G25C A65C | 1.03 |
| G25A U28A A36U A37U A42U | ≤ 0.5 |
| G25A A40U C49U C60A G63A | 0.507 |
| C24U G25A C30U G50A G68C | ≤ 0.5 |
| G25A U35A A36U C61U | ≤ 0.5 |
| G25A C27U U53C A70G | ≤ 0.5 |
| C24U G58C A65U | 0.644 |
| G25A U26A C31U G38A A42G A43U | 0.52 |
| G25C A40U A42C G52A U64C C66U | ≤ 0.5 |
| C24U U26G A43G | 0.727 |
| G25C A43U G50A A70C | ≤ 0.5 |
| G25A U47C | 0.93 |
| G25A U53A G63A | 0.523 |
| C24U U53A C66U A70U | ≤ 0.5 |
| G25C C27G G58A | ≤ 0.5 |
| G25C A45C | 1.06 |

| Variant | yeast fitness |
| --- | --- |
| G25C A45G | 0.869 |
| C24U U26G A43G A70U | 0.597 |
| G25A C27U A36U | 0.53 |
| C24U G25A C30U C46A C55G C60A | ≤ 0.5 |
| C24U U32A G38A A57U | ≤ 0.5 |
| G25A C30U C62U | 0.583 |
| G25A G41A A70C | 0.714 |
| G25A C29A A43C A57C | ≤ 0.5 |
| C24U U59G | 0.712 |
| C24U U59C | 0.879 |
| G25A A37U A40C G67A | ≤ 0.5 |
| C24U G51A A57U | ≤ 0.5 |
| G25A C30U C60G | 0.541 |
| G25A G48C | 1.14 |
| G25A G50U | 0.826 |
| G25A G50A | 0.997 |
| G25A A43U G56A | 0.718 |
| G25A A45G G50C A69C | 0.526 |
| C24U C60G A70C | 0.562 |
| G25C A69C | 1.07 |
| G25C A43U G50A G68A | ≤ 0.5 |
| G25A U28A A65U | 0.697 |
| G25A C33U A45U C60G | ≤ 0.5 |
| G25A A45G G48A G50C A69C | ≤ 0.5 |

| Variant | yeast fitness |
| --- | --- |
| G25A A37U G41A C62G | ≤ 0.5 |
| G25A C29U A45U G58C | 0.772 |
| G25A C27A | 1.11 |
| G25A C27G | 0.78 |
| C24U G25C C30U A45U C49G A65U | ≤ 0.5 |
| C24U G44A U54G G67A | ≤ 0.5 |
| G25C A42U C46U | 0.502 |
| G25A U54C | 0.87 |
| G25A U54G | 0.566 |
| C24U U47C G48A C62G A69U | ≤ 0.5 |
| G25A U35G | 0.603 |
| G25A U35C | 0.942 |
| C24U G52A A57C | ≤ 0.5 |
| G25A A42U | 0.813 |
| G25A A42G | 0.89 |
| G25A C27G C29G C46A A65G C66U | ≤ 0.5 |
| C24U G44A U54C | 0.726 |
| G25A G41A C46G G50A C62A | ≤ 0.5 |
| G25A A40G C55G | ≤ 0.5 |
| G25C A40G A57C A69U A70C | ≤ 0.5 |
| C24U G25A C30U G50A G56A | ≤ 0.5 |
| G25A G56A | 0.919 |
| G25A C31U C66U | 0.761 |
